In brackets after ≈: the same amount, converted by molar mass. Activity calls are given as the source filed them. No cut-off for these calls is given here.
Key:
[1] = biological target: Motilin receptor (Oryctolagus cuniculus) (UniProt A5A4K8); experiment: Agonist activity at motilin receptor in rabbit smooth muscle assessed as tachyphylaxis at EC90 concentration after 4th dose; format: functional
Summary of the method: (§1)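 Rabbit smooth muscle contractility assay. EC50 is the concentration giving 50% of the maximal possible contraction. Tachyphylaxis is the % contractile response to an EC90 drug concentration after three cycles of administration and washout.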

Motilin receptor = Motilin receptor (Oryctolagus cuniculus, UniProt A5A4K8); experiment: Agonist activity at motilin receptor in rabbit smooth muscle assessed as maximal possible tissue contraction; format: functional; summary of the method: as §1
Chain of Motilin receptor (A5A4K8 whole entry): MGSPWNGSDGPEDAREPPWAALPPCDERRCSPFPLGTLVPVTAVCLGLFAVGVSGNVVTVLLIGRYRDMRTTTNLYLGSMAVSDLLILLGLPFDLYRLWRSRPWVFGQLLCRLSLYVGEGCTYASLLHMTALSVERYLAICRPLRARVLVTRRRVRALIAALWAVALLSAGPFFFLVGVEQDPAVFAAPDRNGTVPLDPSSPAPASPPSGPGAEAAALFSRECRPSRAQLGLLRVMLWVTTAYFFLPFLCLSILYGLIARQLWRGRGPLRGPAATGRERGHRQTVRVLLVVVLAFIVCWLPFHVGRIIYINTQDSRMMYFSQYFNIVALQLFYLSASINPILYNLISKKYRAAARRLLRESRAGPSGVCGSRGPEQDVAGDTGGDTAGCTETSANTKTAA

hERG (KCNH2) [2] = biological target: T1, hERG (KCNH2) (Homo sapiens, UniProt Q12809); experiment: Inhibition of human ERG expressed in HEK cells at 300 uM; format: cell-based, HEK293; conditions: HEK cells expressing human ERG
T1 sequence (Q12809 whole entry): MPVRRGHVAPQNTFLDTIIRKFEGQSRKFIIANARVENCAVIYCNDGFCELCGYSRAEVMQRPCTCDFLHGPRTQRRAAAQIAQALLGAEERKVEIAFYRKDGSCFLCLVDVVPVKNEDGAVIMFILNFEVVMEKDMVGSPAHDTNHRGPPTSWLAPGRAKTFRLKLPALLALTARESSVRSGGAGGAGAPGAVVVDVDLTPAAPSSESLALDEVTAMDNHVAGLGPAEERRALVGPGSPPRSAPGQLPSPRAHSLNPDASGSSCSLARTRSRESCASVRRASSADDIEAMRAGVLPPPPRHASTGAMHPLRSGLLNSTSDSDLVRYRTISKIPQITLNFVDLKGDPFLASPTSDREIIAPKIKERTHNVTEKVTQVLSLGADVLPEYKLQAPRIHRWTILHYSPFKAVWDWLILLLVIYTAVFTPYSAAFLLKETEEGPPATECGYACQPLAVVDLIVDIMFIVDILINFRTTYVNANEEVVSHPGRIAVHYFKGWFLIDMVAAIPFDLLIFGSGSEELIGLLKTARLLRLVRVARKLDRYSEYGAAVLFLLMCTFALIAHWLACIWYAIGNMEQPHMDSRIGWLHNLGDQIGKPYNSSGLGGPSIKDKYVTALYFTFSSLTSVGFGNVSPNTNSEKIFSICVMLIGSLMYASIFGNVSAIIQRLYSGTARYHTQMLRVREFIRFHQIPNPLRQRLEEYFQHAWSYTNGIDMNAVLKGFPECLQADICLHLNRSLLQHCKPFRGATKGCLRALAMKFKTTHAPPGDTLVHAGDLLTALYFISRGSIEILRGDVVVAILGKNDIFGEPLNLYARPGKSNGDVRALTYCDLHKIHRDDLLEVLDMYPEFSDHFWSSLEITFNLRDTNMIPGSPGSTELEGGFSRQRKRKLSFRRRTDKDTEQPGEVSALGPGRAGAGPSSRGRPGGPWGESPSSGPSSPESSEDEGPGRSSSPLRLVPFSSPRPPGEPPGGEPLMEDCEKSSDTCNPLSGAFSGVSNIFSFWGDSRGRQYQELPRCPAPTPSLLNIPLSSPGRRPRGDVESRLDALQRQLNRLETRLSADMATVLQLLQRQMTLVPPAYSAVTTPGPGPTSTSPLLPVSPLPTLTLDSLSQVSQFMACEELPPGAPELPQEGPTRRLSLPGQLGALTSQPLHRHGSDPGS

hERG (KCNH2) [3] = biological target: T1, hERG (KCNH2); experiment: Inhibition of human ERG expressed in HEK cells at 30 uM; format: cell-based, HEK293; conditions: HEK cells expressing human ERG
Streptococcus pneumoniae [4] = experiment: Antibacterial activity against erythromycin-sensitive Streptococcus pneumoniae ATCC 6301; format: functional
Summary of the method: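 MIC, the minimal growth inhibitory concentration, was determined in routine screening against the highly erythromycin-sensitive strain Streptococcus pneumoniae ATCC6301.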

[5] = Ratio of IC50 for human ERG to EC50 for rabbit motilin receptor agonism; format: functional
Summary of the method: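 The motilin EC50 came from the rabbit smooth muscle contraction assay, and the ratio of the two served as a cardiovascular safety predictor.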

[6] = biological target: Voltage-gated inwardly rectifying potassium channel KCNH2 (Homo sapiens, UniProt Q12809); experiment: Inhibition of human ERG expressed in HEK cells; format: cell-based, HEK293
Chain of Voltage-gated inwardly rectifying potassium channel KCNH2 (Q12809 whole entry): as above

Micrococcus luteus = experiment: Antimicrobial activity against Micrococcus luteus; format: functional, organism-based
Summary of the method: (§2)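 MIC was determined across a panel of about 200 clinical isolates from a variety of specimens held in a university clinical microbiology collection, with about 10 isolates per species. The panel covers gut flora and organisms commonly known to develop antibiotic resistance.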

Staphylococcus aureus = experiment: Antimicrobial activity against Staphylococcus aureus; format: functional, organism-based; summary of the method: as §2
Streptococcus pyogenes = experiment: Antimicrobial activity against Streptococcus pyogenes; format: functional, organism-based; summary of the method: as §2
Escherichia coli = experiment: Antimicrobial activity against Escherichia coli; format: functional, organism-based; summary of the method: as §2
Corynebacterium jeikeium = experiment: Antimicrobial activity against Corynebacterium jeikeium; format: functional, organism-based; summary of the method: as §2
Streptococcus equinus = experiment: Antimicrobial activity against Streptococcus bovis; format: functional, organism-based; summary of the method: as §2
Klebsiella pneumoniae = experiment: Antimicrobial activity against Klebsiella pneumoniae; format: functional, organism-based; summary of the method: as §2
Bacteroides fragilis = experiment: Antimicrobial activity against Bacteroides fragilis; format: functional, organism-based; summary of the method: as §2
Moraxella catarrhalis = experiment: Antimicrobial activity against Moraxella catarrhalis; format: functional, organism-based; summary of the method: as §2
Proteus mirabilis = experiment: Antimicrobial activity against Proteus mirabilis; format: functional, organism-based; summary of the method: as §2
Staphylococcus = experiment: Antimicrobial activity against Staphylococcus coagulase; format: functional, organism-based; summary of the method: as §2
Enterococcus faecium = experiment: Antimicrobial activity against Enterococcus faecium; format: functional, organism-based; summary of the method: as §2
Corynebacterium sp. = experiment: Antimicrobial activity against Corynebacterium sp.; format: functional, organism-based; summary of the method: as §2
Lactobacillus sp. = experiment: Antimicrobial activity against Lactobacillus sp.; format: functional, organism-based; summary of the method: as §2
Cutibacterium acnes = experiment: Antimicrobial activity against Propionibacterium acnes; format: functional, organism-based
Haemophilus influenzae = experiment: Antimicrobial activity against Haemophilus influenzae; format: functional, organism-based; summary of the method: as §2
Enterococcus faecalis = experiment: Antimicrobial activity against Enterococcus faecalis; format: functional, organism-based; summary of the method: as §2
Streptococcus pneumoniae [7] = experiment: Antimicrobial activity against Streptococcus pneumoniae; format: functional, organism-based; summary of the method: as §2
Clostridium perfringens = experiment: Antimicrobial activity against Clostridium perfringens; format: functional, organism-based
Summary of the method: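 MIC determined across a panel of about 200 clinical strains that represent gut flora and species known to develop antibiotic resistance. The panel included about 10 Clostridium perfringens isolates, taken from a variety of clinical specimens and held in the University of Rochester Medical Center clinical microbiology collection.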

Clostridioides difficile = experiment: Antimicrobial activity against Clostridium difficile; format: functional, organism-based; summary of the method: as §2

Chain of Motilin receptor (Oryctolagus cuniculus) (A5A4K8 as listed by the source): as the sequence (A5A4K8 whole entry) above

| SMILES | Activity [1] [%] | EC50 (Motilin receptor) [nM] | inhibition at 300 µM (hERG (KCNH2) [2]) [%] | inhibition at 30 µM (hERG (KCNH2) [3]) [%] | MIC (Streptococcus pneumoniae [4]) [µg/mL] | also measured |
| --- | --- | --- | --- | --- | --- | --- |
| CC[C@H]1OC(=O)[C@H](C)[C@@H](O[C@H]2C[C@@](C)(OC)[C@@H](O)[C@H](C)O2)[C@H](C)[C@@H](O[C@@H]2O[C@H](C)C[C@H](N(C)C(C)C)[C@H]2O)[C@](C)(O)C[C@@H](C)[C@H](OCC(=O)N(C)C)[C@H](C)[C@@H](O)[C@]1(C)O | 95 | 660 | 29 | 8 | – | – |
| CCNC(=O)CO[C@@H]1[C@H](C)[C@@H](O)[C@](C)(O)[C@@H](CC)OC(=O)[C@H](C)[C@@H](O[C@H]2C[C@@](C)(OC)[C@@H](O)[C@H](C)O2)[C@H](C)[C@@H](O[C@@H]2O[C@H](C)C[C@H](N(C)C(C)C)[C@H]2O)[C@](C)(O)C[C@H]1C | 89 | 67 | 75 | 24 | > 128 | – |
| CC[C@H]1OC(=O)[C@H](C)[C@@H](O[C@H]2C[C@@](C)(OC)[C@@H](O)[C@H](C)O2)[C@H](C)[C@@H](O[C@@H]2O[C@H](C)C[C@H](N(C)C(C)C)[C@H]2O)[C@](C)(O)C[C@@H](C)[C@H](OCC(=O)NC2CC2)[C@H](C)[C@@H](O)[C@]1(C)O | 82 | 31 | 60 | 23 | 128 (≈ 149 µM) | – |
| CC[C@H]1OC(=O)[C@H](C)[C@@H](O[C@H]2C[C@@](C)(OC)[C@@H](O)[C@H](C)O2)[C@H](C)[C@@H](O[C@@H]2O[C@H](C)C[C@H](N(C)C(C)C)[C@H]2O)[C@](C)(O)C[C@@H](C)[C@H](OCC(=O)NC2CCOCC2)[C@H](C)[C@@H](O)[C@]1(C)O | 88 | 120 | 67 | 23 | > 128 | – |
| CC[C@H]1OC(=O)[C@H](C)[C@@H](O[C@H]2C[C@@](C)(OC)[C@@H](O)[C@H](C)O2)[C@H](C)[C@@H](O[C@@H]2O[C@H](C)C[C@H](N(C)C(C)C)[C@H]2O)[C@](C)(O)C[C@@H](C)[C@H](OCC(=O)NC2CCC2)[C@H](C)[C@@H](O)[C@]1(C)O | 75 | 28 | 100 | 64 | 128 (≈ 146 µM) | – |
| CC[C@H]1OC(=O)[C@H](C)[C@@H](O[C@H]2C[C@@](C)(OC)[C@@H](O)[C@H](C)O2)[C@H](C)[C@@H](O[C@@H]2O[C@H](C)C[C@H](N(C)C(C)C)[C@H]2O)[C@](C)(O)C[C@@H](C)[C@H](OCC(N)=O)[C@H](C)[C@@H](O)[C@]1(C)O | 92 | 52 | 51 | 10 | > 128 | – |
| CC[C@H]1OC(=O)[C@H](C)[C@@H](O[C@H]2C[C@@](C)(OC)[C@@H](O)[C@H](C)O2)[C@H](C)[C@@H](O[C@@H]2O[C@H](C)C[C@H](N(C)C)[C@H]2O)[C@](C)(O)C[C@@H](C)C(=O)[C@H](C)[C@@H](O)[C@]1(C)O [ERYTHROMYCIN] | 97 | 1200 | – | – | 0.0025 (≈ 0.00341 µM) | – |
| CC[C@H]1OC(=O)[C@H](C)[C@@H](O[C@H]2C[C@@](C)(OC)CC(C)O2)[C@H](C)[C@@H](O[C@@H]2O[C@H](C)C[C@H](N(C)CC)[C@H]2O)C2(C)CC(C)=C(O2)[C@H](C)[C@@H](O)[C@H]1C (single isomer, unassigned) | 22 | 7 | 100 | – | 64 (≈ 91.7 µM) | – |
| CC[C@H]1OC(=O)[C@H](C)[C@@H](O[C@H]2C[C@@](C)(OC)[C@@H](O)[C@H](C)O2)[C@H](C)[C@@H](O[C@@H]2O[C@H](C)C[C@H](N(C)C(C)C)[C@H]2O)[C@](C)(O)C[C@@H](C)[C@H](OCC(=O)Nc2cnccn2)[C@H](C)[C@@H](O)[C@]1(C)O | – | 69 | 88 | 40 | 128 (≈ 142 µM) | – |
| CC[C@H]1OC(=O)[C@H](C)[C@@H](O[C@H]2C[C@@](C)(OC)[C@@H](O)[C@H](C)O2)[C@H](C)[C@@H](O[C@@H]2O[C@H](C)C[C@H](N(C)C(C)C)[C@H]2O)[C@](C)(O)C[C@@H](C)[C@H](OCC(=O)NC(C)C)[C@H](C)[C@@H](O)[C@]1(C)O | – | 140 | 89 | 26 | 128 (≈ 148 µM) | – |
| CC[C@H]1OC(=O)[C@H](C)[C@@H](O[C@H]2C[C@@](C)(OC)[C@@H](O)[C@H](C)O2)[C@H](C)[C@@H](O[C@@H]2O[C@H](C)C[C@H](N(C)C(C)C)[C@H]2O)[C@](C)(O)C[C@@H](C)[C@H](O)[C@H](C)[C@@H](O)[C@]1(C)O [3 9-DIHYDRO-N-DESMETHYL-N-ISOPROPYLERYTHROMYCIN A] | 85 | 260 | 100 | 80 | 32 (≈ 41.9 µM) | Ratio IC50/EC50 [5]: 38; IC50 [6]: 10000 nM |
| CC[C@H]1OC(=O)[C@H](C)[C@@H](O[C@H]2C[C@@](C)(OC)[C@@H](O)[C@H](C)O2)[C@H](C)[C@@H](O[C@@H]2O[C@H](C)C[C@H](N(C)C(C)C)[C@H]2O)[C@](C)(O)C[C@@H](C)[C@H](OCCCC(=O)NC)[C@H](C)[C@@H](O)[C@]1(C)O | 79 | 84 | 56 | 13 | 128 (≈ 148 µM) | – |
| CC[C@H]1OC(=O)[C@H](C)[C@@H](O[C@H]2C[C@@](C)(OC)[C@@H](O)[C@H](C)O2)[C@H](C)[C@@H](O[C@@H]2O[C@H](C)C[C@H](N(C)C(C)C)[C@H]2O)[C@](C)(O)C[C@@H](C)[C@H](OCC(=O)NC)[C@H](C)[C@@H](O)[C@]1(C)O | 89 | 58 | – | – | > 128 | Activity (Micrococcus luteus): inactive; Activity (Staphylococcus aureus): inactive; Activity (Streptococcus pyogenes): inactive; Activity (Escherichia coli): inactive; Activity (Corynebacterium jeikeium): inactive; Activity (Streptococcus equinus): inactive; Activity (Klebsiella pneumoniae): inactive; Activity (Bacteroides fragilis): inactive; Activity (Moraxella catarrhalis): inactive; Activity (Proteus mirabilis): inactive; Activity (Staphylococcus): inactive; Activity (Enterococcus faecium): inactive; Activity (Corynebacterium sp.): inactive; Activity (Lactobacillus sp.): inactive; Activity (Cutibacterium acnes): inactive; Activity (Haemophilus influenzae): inactive; Activity (Enterococcus faecalis): inactive; Activity (Streptococcus pneumoniae [7]): inactive; Activity (Clostridium perfringens): inactive; Activity (Clostridioides difficile): inactive |
| CC[C@H]1OC(=O)[C@H](C)[C@@H](O[C@H]2C[C@@](C)(OC)[C@@H](O)[C@H](C)O2)[C@H](C)[C@@H](O[C@@H]2O[C@H](C)C[C@H](N(C)C(C)C)[C@H]2O)[C@](C)(O)C[C@@H](C)[C@H](OCC(=O)NCCO)[C@H](C)[C@@H](O)[C@]1(C)O | 87 | 120 | 68 | 29 | 128 (≈ 148 µM) | – |
| CC[C@H]1OC(=O)[C@H](C)[C@@H](O[C@H]2C[C@@](C)(OC)[C@@H](O)[C@H](C)O2)[C@H](C)[C@@H](O[C@@H]2O[C@H](C)C[C@H](N(C)C(C)C)[C@H]2O)[C@](C)(O)C[C@@H](C)[C@H](OCC(=O)NC)[C@H](C)[C@@H](O)[C@H]1C | 86 | 90 | 67 | 21 | – | – |
| CC[C@H]1OC(=O)[C@H](C)[C@@H](O[C@H]2C[C@@](C)(OC)[C@@H](O)[C@H](C)O2)[C@H](C)[C@@H](O[C@@H]2O[C@H](C)C[C@H](N(C)C(C)C)[C@H]2O)[C@](C)(O)C[C@@H](C)[C@H](OCC(=O)Nc2ccncn2)[C@H](C)[C@@H](O)[C@]1(C)O | 63 | 25 | 60 | 16 | – | – |
